Where a SMILES comes first, the peptide text is derived from it. Bridges are numbered along the chain shown (N, C = ends). Roman numbers before positions name the chains, in order. [ ]: non-standard residue; d: D form. PEG3 = NCCOCCOCCOCCC(=O)O; Dap = NC[C@H](N)C(=O)O
Legend:
mouse PlxnB1 = target: T1, mouse PlxnB1 (Mus musculus, UniProt Q8CJH3); assay: Surface plasmon resonance; type: binding
T1 sequence (Q8CJH3 20-479 limits assumed): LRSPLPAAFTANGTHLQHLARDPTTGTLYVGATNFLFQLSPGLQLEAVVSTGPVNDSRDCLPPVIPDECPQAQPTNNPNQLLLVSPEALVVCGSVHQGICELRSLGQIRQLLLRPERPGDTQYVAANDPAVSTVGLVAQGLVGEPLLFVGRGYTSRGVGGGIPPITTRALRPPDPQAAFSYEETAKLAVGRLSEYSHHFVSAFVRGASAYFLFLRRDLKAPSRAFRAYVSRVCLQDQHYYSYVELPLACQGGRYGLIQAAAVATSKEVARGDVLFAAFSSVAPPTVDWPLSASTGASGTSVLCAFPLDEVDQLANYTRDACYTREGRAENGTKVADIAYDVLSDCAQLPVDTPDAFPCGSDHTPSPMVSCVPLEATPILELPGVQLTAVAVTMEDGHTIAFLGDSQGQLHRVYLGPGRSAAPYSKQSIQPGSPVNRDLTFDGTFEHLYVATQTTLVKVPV

[1] = test system: mouse primary osteoblasts (calvarial cells); assay: Bone nodule formation in primary calvarial cells, alizarin red S staining; type: cell-based; details: 10 µg/mL mouse Sema4D-Fc; peptide 0.05, 0.5, 5 µM; 21 d
[2] = test system: Col1a1, Alpl, Bglap expression in mouse primary osteoblasts; assay: qPCR of genes implicated in osteoblastic bone formation in primary osteoblasts; type: cell-based; details: with or without Sema4D-Fc, vs vehicle control
ovariectomized mice = type: in vivo, mouse; details: OVX mice, 5 µmol/kg i.v. once weekly, 4 wk, vs vehicle
Method in brief: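 C57BL/6J ovariectomized mice, kept specific-pathogen-free, were given test compound i.v. once weekly for 4 wk. Sham-operated and vehicle groups served as controls. Bones were fixed in 70% ethanol and scanned by µCT, and 3D structural indices were computed. Undecalcified tibiae were embedded in glycol methacrylate and cut into 5 µm sections. Sections were stained with toluidine blue for osteoblast parameters and TRAP for osteoclast parameters. Data are mean ± SEM.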

CC[C@H](C)[C@@H]1NC(=O)[C@H](Cc2ccc(O)cc2)NC(=O)[C@@H]2CCCN2C(=O)[C@H](CCCNC(=N)N)NC(=O)[C@@H](Cc2c[nH]c3ccccc23)NC(=O)CSC[C@@H](C(=O)NCC(=O)NCCOCCOCCOCCC(=O)NC[C@H](NC(=O)CCOCCOCCOCCNC(=O)CNC(=O)[C@@H]2CSCC(=O)N[C@H](Cc3c[nH]c4ccccc34)C(=O)N[C@@H](CCCNC(=N)N)C(=O)N3CCC[C@H]3C(=O)N[C@@H](Cc3ccc(O)cc3)C(=O)N[C@@H]([C@@H](C)CC)C(=O)N[C@@H](CCC(=O)O)C(=O)N[C@@H](CCCNC(=N)N)C(=O)N[C@@H](Cc3c[nH]c4ccccc34)C(=O)N[C@@H]([C@@H](C)O)C(=O)NCC(=O)N[C@@H](CCCNC(=N)N)C(=O)N[C@@H](CC(C)C)C(=O)N[C@@H]([C@@H](C)CC)C(=O)N[C@@H](C(C)C)C(=O)N2)C(N)=O)NC(=O)[C@H](C(C)C)NC(=O)[C@H]([C@@H](C)CC)NC(=O)[C@H](CC(C)C)NC(=O)[C@H](CCCNC(=N)N)NC(=O)CNC(=O)[C@H]([C@@H](C)O)NC(=O)[C@H](Cc2c[nH]c3ccccc23)NC(=O)[C@H](CCCNC(=N)N)NC(=O)[C@H](CCC(=O)O)NC1=O [PB1d6A9] (I: {CH2CO}-[dW]RPYIERWTGRLIVCG[PEG3][Dap]-NH2 / II: {CH2CO}-[dW]RPYIERWTGRLIVCG[PEG3]; amide I:18-II:C; thioether I:N-I:15, II:N-II:15)
Kd (mouse PlxnB1): 0.2 nM | decrease in dissociation rate of dimer over monomer, mouse PlxnB1 (mouse PlxnB1; PB1d6A9 vs PB1m6A9): 10 fold | improvement in KD of dimer over monomer, mouse PlxnB1 (mouse PlxnB1; PB1d6A9 vs PB1m6A9): ~220 fold | increase in association rate of dimer over monomer, mouse PlxnB1 (mouse PlxnB1; PB1d6A9 vs PB1m6A9): 22 fold | bone nodule formation (alizarin red S) [1]: dose-dependent increases in bone formation | expression of Col1a1, Alpl and Bglap [2]: enhanced | bone loss, µCT of femurs (ovariectomized mice): clear suppression of bone loss

— PMC7733813 (Proceedings of the National Academy of Sciences of the …, 2020)
